Shown are actives, neighbours in structure and some others; about 1.6% of the full set was active somewhere.
PPC-1+TRAIL kill = compounds killing PPC-1 cancer cells with TRAIL present, primary screen, TRAIL potentiator project, ATPLite luminescence, uHTS | PPC-1 cells + TRAIL, ATPLite viability luminescence | cell killing (% activity), % at 4 µM or 5 µM | 220,000 tested, 0.41% active;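 active means cell killing above 50% in the first pass at 4 µM, then a duplicate retest at 5 µM averaging 50% or more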
FLuc stim CS = FLuc activators, initial screening, artefact control for FLuc-dependent activation tests, biochemical, ATPlite luminescence; Luciferin 4-monooxygenase (Photinus pyralis), P08659; AID 1027, 2008; 200,000 tested, under 10 active; ATPlite luciferase biochemical, 10 min; 0 = ATP-free wells, 1 = DMSO control; activation factor at 10 µM;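 active means luciferase activation factor, scaled between plate controls, of at least 2 with compound at 10 µM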
Target sequence (P08659 whole entry, looked up): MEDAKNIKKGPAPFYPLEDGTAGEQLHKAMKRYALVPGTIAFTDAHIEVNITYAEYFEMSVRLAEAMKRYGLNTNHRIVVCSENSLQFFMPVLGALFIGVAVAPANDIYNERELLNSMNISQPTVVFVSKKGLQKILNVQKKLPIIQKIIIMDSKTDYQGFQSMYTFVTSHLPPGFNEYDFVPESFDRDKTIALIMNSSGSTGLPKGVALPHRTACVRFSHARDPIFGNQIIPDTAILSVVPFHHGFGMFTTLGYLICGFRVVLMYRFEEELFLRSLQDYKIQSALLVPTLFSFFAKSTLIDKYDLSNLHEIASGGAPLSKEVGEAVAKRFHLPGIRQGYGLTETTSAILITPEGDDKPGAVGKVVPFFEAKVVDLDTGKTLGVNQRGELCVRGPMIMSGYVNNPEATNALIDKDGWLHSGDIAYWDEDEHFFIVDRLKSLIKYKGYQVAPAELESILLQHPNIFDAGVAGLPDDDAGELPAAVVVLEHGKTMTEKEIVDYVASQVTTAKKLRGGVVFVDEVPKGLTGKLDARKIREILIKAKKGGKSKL
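System: cell-free luciferase reagent; medium: PBS as buffer for the ATP substrate; doses: test compounds dosed from 2 mM stocks in 100% DMSO; incubation: 10 min, room temperature; measured by: luminescence from luciferase reaction; read-out: luciferase activation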
FLuc inh counter = firefly luciferase enzyme inhibitors, primary screen, artefact control for luciferase-based inhibitor screens, biochemical, luminescence, ATPLite; Luciferin 4-monooxygenase (Photinus pyralis), P08659; 10 min; inhibition, % at 10 µM; 200,000 tested, 1.5% active; AID 1006, 2008;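 active means inhibition above about 50% when tested at 10 µM, limit read from the data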
TRAIL sens C8 = viability loss with TRAIL in NB7+C8 cells, primary screen, TRAIL sensitizer project, cell-based, ATPlite luminescence | 360,000 tested, 1% active | inhibition (viability loss, TRAIL sensitization), % at 10 µM;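 active means compounds causing at least 50% loss of cell viability in the single-dose screen, relative to plate controls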
PPC-1 tox = cytotoxicity in PPC-1 cells, confirmation, cytotoxicity control for TRAIL apoptosis potentiator project, cell-based, ATP content luminescence; shares compounds with PPC-1+TRAIL kill; PPC-1 viability, ATPlite luminescence, overnight; cytotoxicity, % at 5 µM; 1,200 tested, 50% active; AID 1447, 2008;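 active means reconfirmed compounds whose average cytotoxicity reaches 50% or more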
Numbers stand for hits; i = inactive; nt = no result shown.

SMILES | PPC-1+TRAIL kill | FLuc stim CS | FLuc inh counter | TRAIL sens C8 | PPC-1 tox
COc1ccc2nc(Cl)c(/C=N/Nc3ccccn3)cc2c1 | 66 | i | 79 | 67 | 65
Cc1cc(/C=C2/NC(=O)N(c3ccccc3)C2=O)c(C)n1-c1cccnc1 | i | i | i | i | nt
Cc1sc(=NC(=O)c2ccco2)n(C)c1-c1ccccc1 | 75.5 | i | 91.2 | 78.1 | 73.8
COc1ccc(N2CCN(c3nc(=S)n(-c4ccccc4)c(C)c3C(C)=O)CC2)cc1 | i | i | i | i | i
Cc1cc(OCC(=O)Nc2cc(C(C)(C)C)on2)ccc1[N+](=O)[O-] | nt | nt | nt | i | nt
COc1ccc(-c2cc3nc(C)n(N)c(=O)c3s2)cc1 | 89 | nt | nt | 86 | 90
O=C(O)CCCC(=O)N1N=C(c2ccccc2)CC1c1cccs1 (centres undefined) | i | nt | nt | i | nt
O=C(Nc1ccccc1NS(=O)(=O)c1ccc(F)cc1)C1CCC1 | i | i | i | i | i
Cc1ccc(NC(=O)CCC(=O)NNC(=O)c2ccccc2[N+](=O)[O-])c(C)c1 | i | i | i | i | i
CCN(CC)c1ccc(N2C(=NC(=O)C3CC3)SC3CS(=O)(=O)CC32)cc1 (centres undefined) | nt | nt | nt | i | nt
COc1ccc(CCNC(=O)CCCCCn2c(SCC(N)=O)nc3cc4c(cc3c2=O)OCO4)cc1OC | i | i | i | i | nt
COc1ccc2nc(NC(=O)c3ccccc3C(=O)O)sc2c1 | nt | nt | nt | i | nt
Nc1cccc(-c2nc3ccccc3s2)c1 | i | i | 76.3 | 51.2 | i
Cc1ccc(N2C(=O)c3ccccc3C2O)nc1 (centres undefined) | 53.5 | i | 79.9 | nt | 54.1
Cc1ccccc1NC(=O)c1ccc2c(c1)OCCO2 | i | i | i | i | i
C=CCn1c(C)cc(C(=O)Cn2nc(C(=O)O)c3ccccc3c2=O)c1C | i | i | 92.3 | 77.9 | i
CCOC(=O)C[n+]1c(C)sc2ccc(OC)cc21 | i | i | i | i | i
CCOc1ccc(-c2nnc(-c3ccc(OC)cc3)o2)cc1 | i | i | i | i | nt
Cc1ccc(F)cc1NC(=O)c1c(-c2ccccc2)noc1C | i | i | i | i | nt
Cc1ccc(NN2C(=O)C=C(c3ccc(Cl)cc3)C2=O)cc1 | i | i | i | i | i
O=C(NC1CCCCC1)C(C1CC1)n1c(=O)c(-c2cc3ccccc3[nH]2)nc2ccccc21 (centres undefined) | nt | nt | nt | i | nt
O=C(CCCN1C(=O)CCC1=O)Nc1ccc2c(c1)OCO2 | i | i | i | i | i
COc1ccc(C(C)=O)cc1Cn1c(C)c(C(=O)NCc2ccc(C(F)(F)F)cc2)sc1=O | nt | nt | nt | i | nt
O=C(O)c1cc(-c2ccco2)nc2ccccc12 | i | i | i | i | nt
Cc1nnc2ccc(-c3ccc(NC(=O)c4ccco4)cc3)nn12 | i | i | i | i | nt
SMILES | PPC-1+TRAIL kill | FLuc stim CS | FLuc inh counter | TRAIL sens C8 | PPC-1 tox
CC(=O)CSc1nnc(-c2ccc3c(c2)OCO3)o1 | i | i | 67 | i | i
O=C(CSc1nc2nn(-c3ccccc3)c(=O)c-2c2n1CCCCC2)c1ccc(O)c(O)c1 | nt | nt | nt | i | nt
COc1ccc(-c2nc(-c3ccccn3)no2)cc1 | 93 | i | 98 | 96 | 92
COc1ccc2nc(SCC(C)=O)c(C#N)cc2c1 | i | i | i | i | i
COc1ccc(C(O)P(=O)(OCCC(C)C)c2ccc(N(C)C)cc2)cc1 (centres undefined) | nt | nt | nt | i | nt
CCOC(=O)N1CCN(C(=O)c2nc3ccccc3s2)CC1 | i | i | i | i | i
Cc1ccn2cc(-c3ccc(Br)cc3)nc2c1 | 82.2 | nt | nt | 86.2 | 82.8
COc1ccccc1-c1nnc(NC(=O)CSc2nncn2C)s1 | 76.8 | i | 93.8 | 83.4 | 68.4
O=C(Cn1cc(C(F)(F)F)cc(Cl)c1=O)NC1CCS(=O)(=O)C1 (centres undefined) | nt | nt | nt | i | nt
COc1ccccc1NC(=O)CSc1nnc(-c2ccc(C)cc2)o1 | i | i | i | i | 53
Fc1cccc(NCCc2c[nH]c3ccccc23)n1 | nt | nt | nt | i | nt
C#CC(=O)N(c1cc(OC)ccc1OC)C(C(=O)NC1CCCC1)c1cccs1 (centres undefined) | 97.8 | i | i | 91.1 | 97.6
NC(=O)c1ccc(=O)n(Cc2ccc(Cl)cc2Cl)c1 | nt | nt | nt | i | nt
COc1ccc(C(=O)Nc2ccc3c(c2)OCCO3)cc1 | 75.2 | i | 90.1 | 72.2 | 72.9
COc1cc2ccccc2cc1C(=O)Nc1cccnc1 | i | i | i | i | i
CC(O)CNC(=O)Cc1cc(=O)[nH]c(=O)[nH]1 (centres undefined) | i | nt | nt | i | nt
CC(C)N(C)C1CCN(C(=O)Nc2ccc(Cl)c(Cl)c2)CC1 | i | i | i | i | i
CCOc1ccc(C(=O)Nc2cccc(-c3ccc(N4CCOCC4)nn3)c2)cc1OCC | nt | nt | nt | i | nt
COc1ccc(-c2cn3cc(C)ccc3n2)cc1OC | 74.5 | i | 87.9 | 71.8 | 72.6
c1cc(-c2nc3cc(Cc4ccc5oc(-c6ccncc6)nc5c4)ccc3o2)ccn1 | i | i | i | nt | nt
Oc1ccccc1N=Nc1nc(-c2ccccc2)c(-c2ccccc2)[nH]1 | i | i | i | i | i
O=C(O)c1ncc(-c2ccccc2)cn1 | i | i | i | i | nt
N#CCc1c(C#N)c(N)nc(N2CCN(Cc3ccc4c(c3)OCO4)CC2)c1C#N | i | i | i | i | i
COc1ccc(N/C=C2\CCc3ccccc3C2=O)cc1 | 72.0 | i | 92.2 | 86.2 | 72.4
C#CC(=O)N(c1ccc(OC)cc1OC)C(C(=O)NC1CCCC1)c1cccs1 (centres undefined) | 97.0 | i | i | 92.8 | 96.0
SMILES | PPC-1+TRAIL kill | FLuc stim CS | FLuc inh counter | TRAIL sens C8 | PPC-1 tox
O=C(Nc1ccccc1C(=O)N/N=C/c1ccncc1)c1ccccc1 | 79.7 | i | 96.5 | 88.6 | 81.8
Cc1cc2c3c(ccc(C)c3n1)N=CN2c1ccccc1 | i | i | i | i | i
CC(=O)SCC(=O)N=c1sc2cc(F)ccc2n1C | i | i | i | i | nt
Cc1ccc(-n2c(N)c(C(=O)Nc3ccccc3F)sc2=S)cc1C | i | i | i | i | nt
COC1=C(Br)C(=O)c2nc(C)ccc2C1=O | nt | nt | nt | i | nt
COc1cccc(N2CCN(c3ncnc4c3[nH]c3ccc(F)cc34)CC2C)c1 (centres undefined) | 63.2 | i | i | 95.3 | 62.7
CC(C)C[C@@H]1NC(=O)[C@H](C(C)C)NC(=O)c2cc([N+](=O)[O-])cc(I)c2NCC[C@@H](C(N)=O)NC1=O | i | i | i | nt | nt
Cc1ccc2nc(NC(=O)c3ccccn3)sc2c1 | 91 | i | 95 | 91 | 89
CCCOc1ccc2cc(-c3ccccn3)c(=O)oc2c1 | 79.2 | i | 92.3 | 89.1 | 80.4
Cc1ccccc1Cn1ccc(NC(=O)CCSc2nc(-c3ccco3)cc(C(F)(F)F)n2)n1 | i | i | i | i | i
COc1cc(NS(=O)(=O)c2ccc(F)cc2)c(OC)cc1NC(=O)C1CC1 | i | i | i | nt | nt
Clc1ccc(-c2nc(-c3ccccn3)no2)cc1Cl | 66 | i | 88 | 78 | 64
O=C(CCn1cnc2ccccc2c1=O)Nc1cccc(Cl)c1 | i | i | i | i | i
